Activity calls are given as the source filed them. No cut-off for these calls is given here.
Legend:
D(3) dopamine receptor [1] = biological target: D(3) dopamine receptor (Homo sapiens, UniProt P35462, V87F); experiment: Displacement of [3H]spiperone from human dopamine D3 receptor V2.61F mutant expressed in HEK293 cells after 60 mins; type: cell-based
In short: (§1)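 Membranes from HEK293 cells transiently transfected with wild-type or mutant D3 were harvested at 48 h. KD and Bmax were set by [3H]spiperone saturation. Competition at 20-200 μg/mL protein for 1 h at 37 °C, ended by filtration on PEI-soaked GF/B filters, then scintillation counting. Ki by Cheng-Prusoff as mean ± SEM of 3-12 experiments in triplicate.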

D(3) dopamine receptor [2] = biological target: T1, D(3) dopamine receptor (Homo sapiens, UniProt P35462); experiment: Displacement of [3H]spiperone from wild type human dopamine D3 receptor expressed in HEK293 cells after 60 mins; type: cell-based; in short: as §1
T1 sequence (P35462 whole entry): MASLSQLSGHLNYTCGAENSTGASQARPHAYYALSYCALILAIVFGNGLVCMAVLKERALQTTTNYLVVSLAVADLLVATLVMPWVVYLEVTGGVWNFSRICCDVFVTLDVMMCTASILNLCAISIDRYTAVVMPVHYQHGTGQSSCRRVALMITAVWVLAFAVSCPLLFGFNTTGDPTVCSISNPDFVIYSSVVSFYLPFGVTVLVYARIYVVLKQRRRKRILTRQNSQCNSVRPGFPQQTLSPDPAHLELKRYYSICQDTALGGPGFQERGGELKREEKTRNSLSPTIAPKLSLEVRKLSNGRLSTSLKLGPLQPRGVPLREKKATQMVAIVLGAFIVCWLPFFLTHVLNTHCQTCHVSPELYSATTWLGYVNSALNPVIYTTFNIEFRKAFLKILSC

Homo sapiens = organism: Homo sapiens; experiment: Selectivity ratio of Ki for human dopamine D3 receptor V2.61F mutant to Ki for wild type human dopamine D3 receptor
D(3) dopamine receptor [3] = biological target: T1, D(3) dopamine receptor; experiment: Displacement of [3H]spiperone from human dopamine D3 receptor expressed in CHO cells after 60 mins; type: cell-based
In short: (§2)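 Incubated 60 min at 37 °C in sodium-free buffer: 50 mM Tris-HCl, 1 mM EDTA, 5 mM MgCl2, 0.1 mM DTT, bacitracin, trypsin inhibitor, pH 7.4. Ki by Cheng-Prusoff; 3-9 experiments in triplicate.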

D(2) dopamine receptor [4] = biological target: T2, D(2) dopamine receptor (Homo sapiens, UniProt P14416); experiment: Displacement of [3H]spiperone from human dopamine D2short receptor expressed in CHO cells after 60 mins; type: cell-based; in short: as §2
T2 sequence (P14416 whole entry): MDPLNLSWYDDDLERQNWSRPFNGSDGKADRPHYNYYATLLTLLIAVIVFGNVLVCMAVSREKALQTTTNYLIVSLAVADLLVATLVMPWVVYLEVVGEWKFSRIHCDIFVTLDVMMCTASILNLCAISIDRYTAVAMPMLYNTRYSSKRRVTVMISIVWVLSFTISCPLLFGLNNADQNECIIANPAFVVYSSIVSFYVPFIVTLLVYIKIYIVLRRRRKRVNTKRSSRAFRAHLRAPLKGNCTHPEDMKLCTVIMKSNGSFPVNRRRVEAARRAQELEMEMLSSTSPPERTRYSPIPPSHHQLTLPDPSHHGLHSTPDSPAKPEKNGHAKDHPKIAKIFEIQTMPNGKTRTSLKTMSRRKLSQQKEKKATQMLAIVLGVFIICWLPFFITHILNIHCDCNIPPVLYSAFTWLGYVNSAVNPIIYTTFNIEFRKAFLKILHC

D(1A) dopamine receptor = D(1A) dopamine receptor (Sus scrofa, UniProt P50130); experiment: Displacement of [3H]SCH23390 from dopamine D1 receptor in porcine cerebral cortex after 60 mins; type: tissue-based
D(1A) dopamine receptor, sequence (P50130 whole entry): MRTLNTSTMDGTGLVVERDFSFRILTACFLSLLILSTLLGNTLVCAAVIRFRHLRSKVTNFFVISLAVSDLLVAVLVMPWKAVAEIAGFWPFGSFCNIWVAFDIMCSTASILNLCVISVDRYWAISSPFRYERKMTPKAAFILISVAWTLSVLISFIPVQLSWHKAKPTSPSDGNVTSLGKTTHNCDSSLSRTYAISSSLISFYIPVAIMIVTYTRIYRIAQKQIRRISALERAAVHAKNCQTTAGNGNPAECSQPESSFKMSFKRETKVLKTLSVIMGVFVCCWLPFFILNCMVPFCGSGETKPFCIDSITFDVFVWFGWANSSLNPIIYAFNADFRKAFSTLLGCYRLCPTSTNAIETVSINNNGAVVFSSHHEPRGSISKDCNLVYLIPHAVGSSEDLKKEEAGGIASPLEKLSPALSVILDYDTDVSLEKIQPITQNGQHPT

[5] = Displacement of [3H]prazosin from adrenergic alpha1 receptor in porcine cerebral cortex after 60 mins; type: tissue-based, Sus scrofa
D(2) dopamine receptor [6] = biological target: T2, D(2) dopamine receptor; experiment: Displacement of [3H]spiperone from human dopamine D2long receptor expressed in CHO cells after 60 mins; type: cell-based; in short: as §2
D(4) dopamine receptor = biological target: T3, D(4) dopamine receptor (Homo sapiens, UniProt P21917); experiment: Displacement of [3H]spiperone from human dopamine D4.4 receptor expressed in CHO cells after 60 mins; type: cell-based; in short: as §2
T3 sequence (P21917 whole entry): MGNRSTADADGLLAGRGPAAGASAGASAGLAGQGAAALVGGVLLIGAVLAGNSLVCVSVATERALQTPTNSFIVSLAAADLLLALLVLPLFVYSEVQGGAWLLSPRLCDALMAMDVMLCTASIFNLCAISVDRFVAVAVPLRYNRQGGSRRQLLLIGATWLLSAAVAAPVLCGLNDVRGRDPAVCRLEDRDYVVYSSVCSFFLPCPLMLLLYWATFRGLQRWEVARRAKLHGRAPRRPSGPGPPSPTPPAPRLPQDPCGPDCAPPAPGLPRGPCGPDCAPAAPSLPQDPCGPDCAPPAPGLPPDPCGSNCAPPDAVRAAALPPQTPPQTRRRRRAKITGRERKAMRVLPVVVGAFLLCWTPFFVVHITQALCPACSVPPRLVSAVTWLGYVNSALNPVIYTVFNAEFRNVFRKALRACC

D(3) dopamine receptor [7] = biological target: T1, D(3) dopamine receptor; experiment: Displacement of [3H]7-OH-DPAT from human dopamine D3 receptor expressed in CHO cells after 60 mins; type: cell-based
D(2) dopamine receptor [8] = biological target: T2, D(2) dopamine receptor; experiment: Displacement of [3H]7-OH-DPAT from human dopamine D2long receptor expressed in CHO cells after 60 mins; type: cell-based
In short: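 CHO membranes stably expressing D2long (200 μg protein/well) incubated with 1.0 nM [3H]7-OH-DPAT for 60 min at 37 °C. […] Ki from Cheng-Prusoff; 3-8 experiments in triplicate.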

D(3) dopamine receptor [9] = biological target: T1, D(3) dopamine receptor; experiment: Agonist activity at human dopamine D3 receptor expressed in CHO cells assessed as induction of [3H]thymidine incorporation after 2 hrs; type: functional, cell-based
In short: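 CHO dhfr- cells stably expressing D3 receptor labeled with 0.02 μCi [3H]thymidine per well (specific activity […]) for 2 h after stimulation with compound. […] Operational model used to estimate τ.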

D(2) dopamine receptor [10] = biological target: T2, D(2) dopamine receptor; experiment: Agonist activity at human dopamine D2long receptor expressed in HEK293 cells co-expressing Galphai2 assessed as incorporation of [35S]GTPgammaS into Galphai2 after 30 mins by scintillation counting; type: functional, cell-based
In short: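 Membranes from HEK293 cells transiently co-transfected with D2long and PTX-insensitive Gαi2 (receptor 4900 ± 440 fmol/mg), harvested 48 h post-transfection. Buffer: 20 mM Hepes, 10 mM MgCl2, 100 mM NaCl, 70 mg/L saponin, pH 7.4. Membranes (30-50 μg/mL protein), compound and 10 μM GDP preincubated 30 min at 30 °C, then 0.10 nM [35S]GTPγS added for 75 min at 30 °C. Reaction stopped by filtration and bound counts read.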

D(2) dopamine receptor [11] = biological target: T2, D(2) dopamine receptor; experiment: Agonist activity at human dopamine D2long receptor expressed in HEK293 cells co-expressing Galphao1 assessed as incorporation of [35S]GTPgammaS into Galphao1 after 30 mins by scintillation counting; type: functional, cell-based
In short: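 Membranes from HEK293 cells transiently co-transfected with D2long and PTX-insensitive Gαo (receptor 1500 ± 50 fmol/mg), harvested 48 h post-transfection. Buffer: 20 mM Hepes, 10 mM MgCl2, 100 mM NaCl, 70 mg/L saponin, pH 7.4. Membranes (30-50 μg/mL protein), compound and 10 μM GDP preincubated 30 min at 37 °C, then 0.10 nM [35S]GTPγS added for 30 min at 37 °C. Reaction stopped by filtration and bound counts read.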

D(3) dopamine receptor [12] = biological target: D(3) dopamine receptor (Homo sapiens, UniProt P35462, D110E); experiment: Displacement of [3H]spiperone from human dopamine D3 receptor D3.32E mutant expressed in HEK293 cells after 60 mins; type: cell-based; in short: as §1
D(3) dopamine receptor (Homo sapiens, UniProt P35462, D110E), sequence (P35462 as listed by the source D110E): as the sequence (P35462 whole entry) above, with G9S, D110E counted along it

D(3) dopamine receptor [13] = biological target: T1, D(3) dopamine receptor; experiment: Displacement of [3H]spiperone from human dopamine D3 receptor H6.55A mutant expressed in HEK293 cells after 60 mins
D(2) dopamine receptor [14] = biological target: T2, D(2) dopamine receptor; experiment: Agonist activity at human dopamine D2long receptor expressed in CHO cells assessed as increase of forskolin-induced cAMP accumulation by bioluminescence assay
D(3) dopamine receptor [15] = biological target: T1, D(3) dopamine receptor; experiment: Agonist activity at human dopamine D3 receptor expressed in HEK293 cells co-expressing Galphao1 assessed as incorporation of [35S]GTPgammaS into Galphao1 after 30 mins by scintillation counting; type: functional, cell-based
In short: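 Membranes from HEK293 cells transiently transfected with D3 plus PTX-insensitive Gαo; expression 1100 fmol/mg. Buffer: 20 mM Hepes, 10 mM MgCl2, 100 mM NaCl, 70 mg/L saponin, pH 7.4. Membranes at 30-50 μg/mL, with compound and 10 μM GDP, preincubated 30 min at 37 °C. Then 0.10 nM [35S]GTPγS added for 30 min at 37 °C. Filtration, scintillation counting.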

D(3) dopamine receptor [16] = biological target: D(3) dopamine receptor (Homo sapiens, UniProt P35462, S196A); experiment: Displacement of [3H]spiperone from human dopamine D3 receptor S5.46A mutant expressed in HEK293 cells after 60 mins; type: cell-based; in short: as §1
D(3) dopamine receptor (Homo sapiens, UniProt P35462, S196A), sequence (P35462 as listed by the source S196A): as the sequence (P35462 whole entry) above, with G9S, S196A counted along it

D(2) dopamine receptor [17] = biological target: T2, D(2) dopamine receptor; experiment: Agonist activity at human dopamine D2long receptor expressed in CHO cells assessed as induction of [3H]thymidine incorporation after 2 hrs
D(3) dopamine receptor [18] = biological target: T1, D(3) dopamine receptor; experiment: Displacement of [3H]spiperone from human dopamine D3 receptor S5.42A mutant expressed in HEK293 cells after 60 mins; type: cell-based; in short: as §1
D(2) dopamine receptor [19] = biological target: T2, D(2) dopamine receptor; experiment: Antagonist activity at human dopamine D2long receptor expressed in CHO cells assessed as inhibition of forskolin-induced cAMP accumulation by bioluminescence assay; type: functional, cell-based
In short: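 CHO cells stably expressing D2long, seeded at 5000 cells/well 24 h before assay and washed with PBS. Compounds added with 20 μM forskolin in serum-free medium containing 500 μM IBMX and 100 μM Ro 20-1724, pH 7.4, for 15 min at 25 °C. cAMP read by cAMP-Glo luminescence (PKA kinase reaction, then Kinase-Glo).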

D(3) dopamine receptor (Homo sapiens, UniProt P35462, V87F), sequence (P35462 as listed by the source V87F): as the sequence (P35462 whole entry) above, with G9S, V87F counted along it

| SMILES | Ki (D(3) dopamine receptor [1]) | Ki (D(3) dopamine receptor [2]) | Ratio Ki (Homo sapiens) | Ki (D(3) dopamine receptor [3]) | Ki (D(2) dopamine receptor [4]) | Ki (D(1A) dopamine receptor) | Ki [5] | Ki (D(2) dopamine receptor [6]) | Ki (D(4) dopamine receptor) | Ki (D(3) dopamine receptor [7]) | Ki (D(2) dopamine receptor [8]) | Ki (D(3) dopamine receptor [12]) | Ki (D(3) dopamine receptor [13]) | Ki (D(3) dopamine receptor [16]) | Ki (D(3) dopamine receptor [18]) | also measured |
| --- | --- | --- | --- | --- | --- | --- | --- | --- | --- | --- | --- | --- | --- | --- | --- | --- |
| CCCN(CCCCNC(=O)c1ccccc1)C1Cc2ccccc2C1 | 250 nM | 2.7 nM | 93 | – | – | – | – | – | – | – | – | – | – | – | – | – |
| CCCN(CCC)C1Cc2ccccc2C1 | 350 nM | 230 nM | 1.5 | – | – | – | – | – | – | – | – | – | – | – | – | – |
| CCCN(CCCCNC(=O)c1ccc(-c2ccccc2)cc1)C1CCn2nccc2C1 (racemic) | – | – | – | 0.71 nM | 77 nM | 6800 nM | 520 nM | 150 nM | 59 nM | – | – | – | – | – | – | – |
| CCCN(CCCCNC(=O)c1ccc(-c2ccccc2)cc1)C1CCn2ncc(Cl)c2C1 (centres undefined) | – | – | – | 0.59 nM | 43 nM | 3600 nM | 260 nM | 100 nM | 190 nM | – | – | – | – | – | – | – |
| CCCN(CCC)[C@@H]1CCn2nccc2C1 | – | – | – | 2100 nM | 53000 nM | 68000 nM | 2900 nM | 55000 nM | 17000 nM | 4300 nM | 57000 nM | – | – | – | – | – |
| CCCCC(=O)NCCCCN(CCC)C1Cc2ccccc2C1 | 760 nM | 44 nM | 17 | – | – | – | – | – | – | – | – | – | – | – | – | – |
| CCCN(CCCCNC(=O)c1ccc(-c2ccccc2)cc1)[C@H]1CCn2nccc2C1 | 170 nM | 0.076 nM | 2200 | 0.19 nM | – | – | – | 5.3 nM | – | 0.027 nM | 1 nM | 850 nM | 0.98 nM | 0.058 nM | 2.3 nM | EC50 (D(3) dopamine receptor [9]): 0.0028 nM; EC50 (D(2) dopamine receptor [10]): 370 nM; EC50 (D(2) dopamine receptor [11]): 26 nM; EC50 (D(2) dopamine receptor [14]): 110 nM; EC50 (D(3) dopamine receptor [15]): 0.056 nM; EC50 (D(2) dopamine receptor [17]): 0.51 nM |
| CCCN(CCCCNC(=O)c1ccc(-c2ccccc2)cc1)C1Cc2cccn3ncc(c23)C1 (centres undefined) | – | – | – | 0.55 nM | 240 nM | 1800 nM | 86 nM | 270 nM | 230 nM | – | – | – | – | – | – | – |
| COc1ccccc1N1CCN(CCCCNC(=O)c2ccc(-c3ccccc3)cc2)CC1 | 180 nM | 0.9 nM | – | 0.22 nM | – | 570 nM | 5.6 nM | – | 27 nM | – | – | 790 nM | 0.58 nM | 0.16 nM | 2.8 nM | inhibition (D(2) dopamine receptor [19]): Active |
| CCCN(CCC)[C@H]1CCn2nccc2C1 | 420 nM | 150 nM | 2.8 | 31 nM | 270 nM | 53000 nM | 5100 nM | 410 nM | 380 nM | 14 nM | 4.6 nM | 8100 nM | 420 nM | 45 nM | 840 nM | – |
| CCCN(CCCCNC(=O)c1ccc(-c2ccccc2)cc1)C1CCn2ncc(C=O)c2C1 (centres undefined) | – | – | – | 39 nM | 4700 nM | 23000 nM | 3800 nM | 8400 nM | 6300 nM | – | – | – | – | – | – | – |
| CCCN(CCCCNC(=O)c1ccc(-c2ccccc2)cc1)[C@@H]1CCn2nccc2C1 | 3700 nM | 19 nM | 190 | 15 nM | – | – | – | 300 nM | – | 6.3 nM | 49 nM | 1400 nM | 43 nM | 15 nM | 240 nM | EC50 (D(3) dopamine receptor [15]): 51 nM |
| CCCN(CCCCNC(C)=O)C1Cc2ccccc2C1 | 330 nM | 410 nM | 0.8 | – | – | – | – | – | – | – | – | – | – | – | – | – |

Reference: ChEMBL document CHEMBL1765048 (J Med Chem, 2011)
